This is an account of results in ChEMBL document CHEMBL1146064, “Design, synthesis, and biological evaluation of semicarbazide-sensitive amine oxidase (SSAO) inhibitors with anti-inflammatory activity” (J Med Chem, 2006).

pIC50: −log10 of the molar value.

Series [1] deals with T1, Amine oxidase [copper-containing] 3 (Rattus norvegicus, UniProt O08590).
T1 sequence (O08590 whole entry): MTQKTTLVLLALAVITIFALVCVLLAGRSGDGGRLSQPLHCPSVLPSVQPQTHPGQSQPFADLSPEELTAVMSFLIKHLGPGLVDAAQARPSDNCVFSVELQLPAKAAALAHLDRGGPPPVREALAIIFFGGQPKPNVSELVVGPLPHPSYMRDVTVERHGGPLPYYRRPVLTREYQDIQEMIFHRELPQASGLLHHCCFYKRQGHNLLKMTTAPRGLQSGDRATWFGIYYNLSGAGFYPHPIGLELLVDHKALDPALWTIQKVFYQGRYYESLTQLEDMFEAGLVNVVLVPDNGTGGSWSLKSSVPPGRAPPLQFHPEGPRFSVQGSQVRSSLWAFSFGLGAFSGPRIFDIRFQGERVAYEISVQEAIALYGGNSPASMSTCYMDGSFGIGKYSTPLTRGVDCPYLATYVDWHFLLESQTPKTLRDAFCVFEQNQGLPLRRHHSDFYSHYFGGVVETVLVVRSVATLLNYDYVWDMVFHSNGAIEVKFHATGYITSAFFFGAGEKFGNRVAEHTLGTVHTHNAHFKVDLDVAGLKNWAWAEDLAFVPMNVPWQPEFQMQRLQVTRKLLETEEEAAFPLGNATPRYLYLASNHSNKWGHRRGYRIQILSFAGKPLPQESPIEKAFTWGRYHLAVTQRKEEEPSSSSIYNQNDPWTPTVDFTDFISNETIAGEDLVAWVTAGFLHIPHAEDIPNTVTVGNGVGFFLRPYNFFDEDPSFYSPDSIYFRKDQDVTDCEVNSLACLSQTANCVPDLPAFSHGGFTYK
Briefly: Inhibition of SSAO in rat lung. Put shortly: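 Enzyme source is a rat lung homogenate: tissue homogenized 1:20 (w/v) in 10 mM potassium phosphate pH 7.8, then spun at 10000g for 10 min at 4 °C. Reaction stopped with citric acid, toluene/ethyl acetate extract counted by scintillation. IC50 taken from background-corrected dose-response curves (10^-3 to 10^-10 M).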

The target of series [2] is T2, Amine oxidase [flavin-containing] A (Homo sapiens, UniProt P21397).
T2 sequence (P21397 whole entry): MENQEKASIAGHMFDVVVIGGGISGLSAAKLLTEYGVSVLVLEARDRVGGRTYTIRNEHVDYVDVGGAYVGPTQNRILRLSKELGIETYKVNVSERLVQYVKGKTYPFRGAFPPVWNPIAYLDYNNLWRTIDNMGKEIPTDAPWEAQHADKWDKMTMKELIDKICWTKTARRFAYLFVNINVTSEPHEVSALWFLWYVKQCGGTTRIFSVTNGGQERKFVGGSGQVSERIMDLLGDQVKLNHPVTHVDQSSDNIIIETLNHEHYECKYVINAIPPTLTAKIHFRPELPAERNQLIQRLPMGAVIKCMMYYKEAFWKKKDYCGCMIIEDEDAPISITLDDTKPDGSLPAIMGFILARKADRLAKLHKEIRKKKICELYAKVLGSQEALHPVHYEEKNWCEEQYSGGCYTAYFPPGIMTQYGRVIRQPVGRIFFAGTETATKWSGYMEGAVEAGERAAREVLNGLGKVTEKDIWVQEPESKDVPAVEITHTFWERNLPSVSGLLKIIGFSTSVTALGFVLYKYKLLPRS
The experiment in a line: Inhibition of recombinant human MAO-A. Put shortly:
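Recombinant human MAO-A measured with a coupled colorimetric assay. IC50 fitted from inhibition curves over 10^-3 to 10^-10 M inhibitor.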

In series [3] the target is T3, Amine oxidase [flavin-containing] B (Homo sapiens, UniProt P27338).
T3 sequence (P27338 whole entry): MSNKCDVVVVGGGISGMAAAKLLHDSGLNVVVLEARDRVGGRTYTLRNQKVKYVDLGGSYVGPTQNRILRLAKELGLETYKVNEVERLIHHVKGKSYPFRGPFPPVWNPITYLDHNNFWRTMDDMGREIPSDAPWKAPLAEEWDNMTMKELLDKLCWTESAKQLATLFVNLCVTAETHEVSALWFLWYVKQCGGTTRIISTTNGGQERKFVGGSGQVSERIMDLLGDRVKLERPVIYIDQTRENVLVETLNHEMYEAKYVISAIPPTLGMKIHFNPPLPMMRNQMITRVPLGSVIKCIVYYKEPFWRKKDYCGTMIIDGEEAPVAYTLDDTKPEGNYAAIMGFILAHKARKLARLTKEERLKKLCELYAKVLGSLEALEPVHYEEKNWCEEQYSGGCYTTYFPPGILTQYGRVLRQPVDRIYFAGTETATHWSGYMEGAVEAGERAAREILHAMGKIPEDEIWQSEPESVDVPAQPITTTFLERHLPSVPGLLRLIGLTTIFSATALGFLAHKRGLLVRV
Briefly: Inhibition of recombinant human MAO-B.

Series [4] is described as follows: Half life in Sprague-Dawley rat at 5 mg/kg, po. It is filed as ADME, organism-based. Also noted: dose 5 mg/kg, route oral. Particulars: in vivo. The method, boiled down:
(§1)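 Single oral dose of 5.0 mg/kg given to cannulated female Sprague Dawley rats, then plasma concentrations followed over time. Parameters come from noncompartmental analysis and are reported as mean ± SD (n = 3).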

The nature of series [5]: Tmax in Sprague-Dawley rat at 5 mg/kg, po. Format: ADME, organism-based. Also noted: dose 5 mg/kg, route oral. Particulars: in vivo. The method, boiled down: as §1
Series [6] in a line: Cmax in Sprague-Dawley rat at 5 mg/kg, po. Format: ADME, organism-based. Further details: dose 5 mg/kg, route oral. As to conditions: in vivo. The method, boiled down: as §1
Series [7] in a line: AUC in Sprague-Dawley rat at 5 mg/kg, po. As to conditions: plasma. Format: ADME, organism-based. Also noted: dose 5 mg/kg, route oral. Put shortly:
as §1

The nature of series [8]: AUC (infinity) in Sprague-Dawley rat at 5 mg/kg, po. Format: ADME, organism-based. Further details: time infinity, dose 5 mg/kg, route oral. As to conditions: plasma. Put shortly:
as §1

In series [1], `C=C(CNNC(C)C)c1ccc(F)cc1` had a pIC50 of under 6.00.

For the molecule `C=C(CNNC)c1ccc(F)cc1`, in series [1], the pIC50 is 8.77.

For the molecule `C=C(CNN)c1ccccc1.Cl`, the negative-log IC50 (pIC50) in series [1] is 8.70; in series [2], 5.89; in series [3], 4.15. In series [4], this molecule showed a half-life of 11.3 h. Further, the Tmax in series [5] was 0.5 h. In addition, the Cmax in series [6] was 366 ng/mL. Moreover, the AUC in series [7] was 1340 ng·h/mL. In series [8], this molecule gave an AUC(0-inf) of 3310 ng·h/mL. As to `C=C(CNN)c1ccc(F)cc1`, the negative logarithm of the IC50 (pIC50) in series [1] was 8.21; in series [2], 5.22.

The molecule `C=C(CNN)c1ccc(Cl)cc1` gave a negative logarithm of the IC50 (pIC50) in series [1] of 8.52. Consider `C=C(CN(N)Cc1ccccc1)c1ccc(F)cc1`, for which the negative logarithm of the IC50 (pIC50) in series [1] was under 6.00.

For the molecule `C=C(CNNCc1ccccc1)c1ccc(F)cc1`, in series [1], the negative logarithm of the IC50 (pIC50) was under 6.00.

`C=C(CNNCC)c1ccc(F)cc1` had a negative-log IC50 (pIC50) in series [1] of 8.64. Turning to `C=C(CN(C)N)c1ccc(F)cc1`, the negative-log IC50 (pIC50) in series [1] was 6.62.

In the case of `C=C(CNN)c1ccccc1C`, the pIC50 in series [1] was 8.40; in series [2], 5.70; in series [3], 4.05. As to `NNC/C(=C/F)c1ccccc1`, the pIC50 in series [1] is 8.30.

For `C=C(CN(N)CC)c1ccc(F)cc1`, the pIC50 in series [1] was 6.20. Same read-out and setting: with `C=C(CN(N)C(C)C)c1ccc(F)cc1` the figure was 6.38.
